Results reported in ChEMBL document CHEMBL4689842, “EUbOPEN Chemogenomics Library wave 1” (2021).

Test system: U2OS
Experiment: Multiplex assay against U2OS
Format: toxicity, cell-based
Conditions: human
Outline: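 Values for tubulin, mitochondrial-mass and membrane-permeability phenotypes are per cents of cells with healthy nuclei. These cells were identified by CellPathfinder machine-learning gating of live cells that had been stained at seeding with Hoechst33342, BioTracker Green Microtubule Cytoskeleton Dye, MitoTracker Red and Annexin V Alexa Fluor 680 and imaged on a CQ1 microscope at 37°C and 5% CO2 after compound addition. The gating first set Hoechst high-intensity objects apart from normal cells, then split normal cells into healthy, pyknosed or fragmented nuclei, and pyknosed cells into mitotic or apoptotic.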

[1] = 12 h, 1 µM, compound concentration 1 uM, replicate 1
[2] = 12 h, 1 µM, compound concentration 1 uM, replicate 2
[3] = 12 h, 10 µM, compound concentration 10 uM, replicate 1
[4] = 12 h, 10 µM, compound concentration 10 uM, replicate 2
[5] = 24 h, 1 µM, compound concentration 1 uM, replicate 1
[6] = 24 h, 1 µM, compound concentration 1 uM, replicate 2
[7] = 24 h, 10 µM, compound concentration 10 uM, replicate 1
[8] = 24 h, 10 µM, compound concentration 10 uM, replicate 2
[9] = 48 h, 1 µM, compound concentration 1 uM, replicate 1
[10] = 48 h, 1 µM, compound concentration 1 uM, replicate 2
[11] = 48 h, 10 µM, compound concentration 10 uM, replicate 1
[12] = 48 h, 10 µM, compound concentration 10 uM, replicate 2

## OC1(c2ccc(Cl)cc2)CCN(Cc2c[nH]c3ccccc23)CC1
[1]
  Population Apoptotic (%): 64%
  Population Fragmented Nuclei (%): 10%
  Population Healthy Nuclei (%): 80%
  Population Hoechst High Intensity Objects (%): 9%
  Population Mitochondria Different-Phenotype (%): 15%
  Population Mitotic Cells (%): 35%
  Population Normal (%): 90%
  Population Tubulin-Different-Phenotype (%): 11%
  Total Cell Count: 115
[2]
  Population Apoptotic (%): 0%
  Population Fragmented Nuclei (%): 13%
  Population Healthy Nuclei (%): 77%
  Population Hoechst High Intensity Objects (%): 10%
  Population Membrane Permeable-Phenotype (%): 3%
  Population Mitochondria Different-Phenotype (%): 13%
  Population Mitotic Cells (%): 100%
  Population Normal (%): 89%
  Population Pyknosed Nuclei (%): 9%
  Population Tubulin-Different-Phenotype (%): 9%
  Total Cell Count: 78
[3]
  Population Apoptotic (%): 52%
  Population Fragmented Nuclei (%): 15%
  Population Healthy Nuclei (%): 35%
  Population Hoechst High Intensity Objects (%): 5%
  Population Membrane Permeable-Phenotype (%): 10%
  Population Mitochondria Different-Phenotype (%): 92%
  Population Mitotic Cells (%): 47%
  Population Normal (%): 94%
  Population Pyknosed Nuclei (%): 48%
  Population Tubulin-Different-Phenotype (%): 84%
  Total Cell Count: 165
[4]
  Population Apoptotic (%): 42%
  Population Fragmented Nuclei (%): 13%
  Population Healthy Nuclei (%): 38%
  Population Hoechst High Intensity Objects (%): 3%
  Population Membrane Permeable-Phenotype (%): 4%
  Population Mitochondria Different-Phenotype (%): 95%
  Population Mitotic Cells (%): 57%
  Population Normal (%): 96%
  Population Pyknosed Nuclei (%): 47%
  Population Tubulin-Different-Phenotype (%): 60%
  Total Cell Count: 74
[5]
  Population Apoptotic (%): 50%
  Population Fragmented Nuclei (%): 7%
  Population Healthy Nuclei (%): 82%
  Population Hoechst High Intensity Objects (%): 4%
  Population Membrane Permeable-Phenotype (%): 3%
  Population Mitochondria Different-Phenotype (%): 6%
  Population Mitotic Cells (%): 50%
  Population Normal (%): 95%
  Population Pyknosed Nuclei (%): 9%
  Population Tubulin-Different-Phenotype (%): 10%
  Total Cell Count: 119
[6]
  Population Apoptotic (%): 20%
  Population Fragmented Nuclei (%): 5%
  Population Healthy Nuclei (%): 88%
  Population Hoechst High Intensity Objects (%): 8%
  Population Membrane Permeable-Phenotype (%): 4%
  Population Mitochondria Different-Phenotype (%): 13%
  Population Mitotic Cells (%): 80%
  Population Normal (%): 91%
  Population Pyknosed Nuclei (%): 6%
  Population Tubulin-Different-Phenotype (%): 8%
  Total Cell Count: 77
[7]
  Population Apoptotic (%): 61%
  Population Fragmented Nuclei (%): 20%
  Population Healthy Nuclei (%): 22%
  Population Hoechst High Intensity Objects (%): 9%
  Population Membrane Permeable-Phenotype (%): 20%
  Population Mitochondria Different-Phenotype (%): 79%
  Population Mitotic Cells (%): 38%
  Population Normal (%): 90%
  Population Pyknosed Nuclei (%): 56%
  Population Tubulin-Different-Phenotype (%): 50%
  Total Cell Count: 197
[8]
  Population Apoptotic (%): 66%
  Population Fragmented Nuclei (%): 21%
  Population Healthy Nuclei (%): 27%
  Population Hoechst High Intensity Objects (%): 5%
  Population Membrane Permeable-Phenotype (%): 5%
  Population Mitochondria Different-Phenotype (%): 94%
  Population Mitotic Cells (%): 33%
  Population Normal (%): 94%
  Population Pyknosed Nuclei (%): 51%
  Population Tubulin-Different-Phenotype (%): 52%
  Total Cell Count: 85
[9]
  Population Apoptotic (%): 23%
  Population Healthy Nuclei (%): 83%
  Population Mitochondria Different-Phenotype (%): 11%
  Population Mitotic Cells (%): 76%
  Population Pyknosed Nuclei (%): 9%
  Population Tubulin-Different-Phenotype (%): 8%
  Total Cell Count: 132
[10]
  Population Apoptotic (%): 41%
  Population Fragmented Nuclei (%): 7%
  Population Healthy Nuclei (%): 81%
  Population Hoechst High Intensity Objects (%): 3%
  Population Membrane Permeable-Phenotype (%): 3%
  Population Mitochondria Different-Phenotype (%): 17%
  Population Mitotic Cells (%): 58%
  Population Normal (%): 96%
  Population Pyknosed Nuclei (%): 11%
  Population Tubulin-Different-Phenotype (%): 16%
  Total Cell Count: 85
[11]
  Population Apoptotic (%): 79%
  Population Fragmented Nuclei (%): 37%
  Population Healthy Nuclei (%): 6%
  Population Hoechst High Intensity Objects (%): 12%
  Population Membrane Permeable-Phenotype (%): 25%
  Population Mitochondria Different-Phenotype (%): 87%
  Population Mitotic Cells (%): 20%
  Population Normal (%): 88%
  Population Pyknosed Nuclei (%): 56%
  Population Tubulin-Different-Phenotype (%): 62%
  Total Cell Count: 282
[12]
  Population Apoptotic (%): 70%
  Population Fragmented Nuclei (%): 32%
  Population Healthy Nuclei (%): 12%
  Population Hoechst High Intensity Objects (%): 8%
  Population Membrane Permeable-Phenotype (%): 75%
  Population Mitochondria Different-Phenotype (%): 75%
  Population Mitotic Cells (%): 29%
  Population Normal (%): 91%
  Population Pyknosed Nuclei (%): 54%
  Population Tubulin-Different-Phenotype (%): 50%
  Total Cell Count: 111
